Experiment [1] deals with A549. The experiment in a line: Selectivity ratio of IC50 for human p53 deficient PC3 cells to IC50 for human A549 cells expressing wild type p53. It counts as functional.
The test system of experiment [2] is A549. The experiment in a line: Cytotoxicity against human A549 cells expressing wild type p53 after 72 hrs by SRB assay. The conditions noted are these: A549, 72 h. It counts as functional, cell-based. The method in brief:
(§1)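 Seeded cells cultured overnight, then exposed to serial compound concentrations for 72 h. Fixed with 10% (w/v) TCA at 4 °C for 1 h, stained 30 min with 0.4% SRB in 1% acetic acid, washed with 1% acetic acid, and bound dye extracted with unbuffered Tris base. Absorbance read at 515 nm; inhibition computed versus untreated controls. IC50 derived by Logit method, mean of at least two independent tests.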
(In general: In SRB staining, fixed cells bind dye roughly in proportion to their protein.)

A further experiment deals with PC-3. The experiment in a line: Cytotoxicity against human p53 deficient PC3 cells after 72 hrs by SRB assay. It counts as functional, cell-based. Particulars: PC-3, 72 h; call rule not given here. The method in brief: as §1
The target in experiment [3] is Tumour suppressor p53/oncoprotein Mdm2 (Homo sapiens, UniProt Q00987). The experiment in a line: (§2) Inhibition of p53/MDM2 (1 to 118) (unknown origin) interaction after 1 hr by fluorescence polarization assay. It counts as protein assay.
Experiment [4] has as its target Tumour suppressor p53/oncoprotein Mdm2 (Homo sapiens, UniProt P04637+Q00987). Described as §2. Format: protein assay.

The text below walks through data of ChEMBL document CHEMBL2384915, “Design, synthesis and biological evaluation of novel 3,4,5-trisubstituted aminothiophenes as inhibitors of p53-MDM2 interaction. Part 2” (Bioorg Med Chem, 2013).

The IC50 is the concentration that gives 50% inhibition. By Ki is commonly meant the equilibrium dissociation constant of an inhibitor or competing ligand from its target.

Tumour suppressor p53/oncoprotein Mdm2 (Homo sapiens, UniProt Q00987), sequence (P04637 whole entry): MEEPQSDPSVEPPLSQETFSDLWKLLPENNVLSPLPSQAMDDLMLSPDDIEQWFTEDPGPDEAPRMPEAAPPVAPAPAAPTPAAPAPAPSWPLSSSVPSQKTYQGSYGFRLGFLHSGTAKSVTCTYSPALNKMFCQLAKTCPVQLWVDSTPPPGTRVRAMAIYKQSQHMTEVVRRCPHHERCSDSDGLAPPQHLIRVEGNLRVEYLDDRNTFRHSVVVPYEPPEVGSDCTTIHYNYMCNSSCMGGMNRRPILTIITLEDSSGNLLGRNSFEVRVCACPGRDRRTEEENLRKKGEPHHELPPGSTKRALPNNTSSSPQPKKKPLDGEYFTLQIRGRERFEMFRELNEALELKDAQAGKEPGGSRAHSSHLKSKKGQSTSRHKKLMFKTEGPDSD
Tumour suppressor p53/oncoprotein Mdm2 (Homo sapiens, UniProt Q00987), sequence (Q00987 whole entry): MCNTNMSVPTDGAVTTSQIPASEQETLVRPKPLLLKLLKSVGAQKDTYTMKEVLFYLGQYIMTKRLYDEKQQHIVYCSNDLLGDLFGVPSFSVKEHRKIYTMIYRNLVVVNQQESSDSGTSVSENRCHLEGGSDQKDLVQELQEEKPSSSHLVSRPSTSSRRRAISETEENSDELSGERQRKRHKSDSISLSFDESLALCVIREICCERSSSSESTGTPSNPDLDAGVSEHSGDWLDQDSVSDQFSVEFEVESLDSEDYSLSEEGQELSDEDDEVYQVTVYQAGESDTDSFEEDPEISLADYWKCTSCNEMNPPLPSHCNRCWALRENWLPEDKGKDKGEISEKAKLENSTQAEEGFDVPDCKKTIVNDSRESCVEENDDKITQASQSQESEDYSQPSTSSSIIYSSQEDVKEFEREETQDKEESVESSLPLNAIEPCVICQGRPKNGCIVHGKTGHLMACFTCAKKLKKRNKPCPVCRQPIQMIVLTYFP
Tumour suppressor p53/oncoprotein Mdm2 (Homo sapiens, UniProt P04637+Q00987), sequence (P04637 whole entry): as the sequence (P04637 whole entry) above
Tumour suppressor p53/oncoprotein Mdm2 (Homo sapiens, UniProt P04637+Q00987), sequence (Q00987 whole entry): as the sequence (Q00987 whole entry) above

Regarding `Nc1sc(-c2ccc(F)cc2)c(-c2ccc(Cl)cc2)c1C(=O)NC1CC1`, in the experiment on A549 [1], the “Ratio IC50” value is greater than 5. For the same compound, the IC50 in the experiment with A549 [2] amounted to 3 µM; in the experiment on PC-3 it was 27.9 µM. In experiment [3], this compound showed a Ki of 0.34 µM.
Consider `Nc1sc(-c2ccccc2)c(-c2ccc(Cl)cc2)c1C(=O)N1CCOCC1`, for which the IC50 with A549 [2] came to 14.2 µM; with PC-3, 29.3 µM. This compound registered a Ki in experiment [3] of 0.28 µM.
`COc1ccc(C2=N[C@@H](c3ccc(Cl)cc3)[C@@H](c3ccc(Cl)cc3)N2C(=O)N2CCNC(=O)C2)c(OC(C)C)c1` [NUTLIN-3]: the IC50 with A549 [2] amounted to 4.62 µM; in the experiment with PC-3, 20 µM.
With `Nc1sc(-c2ccc(Br)cc2)c(-c2ccc(Cl)cc2)c1C(=O)N1CCOCC1`, the “Ratio IC50” value in the experiment on A549 [1] was greater than 5. In addition, the IC50 was 7.49 µM with A549 [2] and greater than 50 µM with PC-3. Besides, the Ki in experiment [3] was 1.48 µM.
The corresponding values for `CCOC(=O)c1c(N)[nH]c(-c2ccc(Cl)cc2)c1-c1ccc(Cl)cc1` are greater than 5, 2.53 µM, 16.1 µM and 1.24 µM.
On to `O=C1CC(c2cccs2)c2c(sc(-c3ccc(Cl)cc3)c2-c2ccc(Cl)cc2)N1` (stereo unspecified), for which the IC50 is 20.2 µM in the experiment with A549 [2] and greater than 50 µM in the experiment with PC-3.
For the compound `Nc1sc(-c2ccc([N+](=O)[O-])cc2)c(-c2ccc(Cl)cc2)c1C(=O)N1CCCC1`, the results for the IC50 with A549 [2] and with PC-3 were 10.7 µM and 42.6 µM, respectively. In addition, in experiment [4], the Ki entry is on record as “Not Active”.
Take `Nc1sc(-c2ccccc2)c(-c2ccc(Cl)cc2)c1C(=O)NCc1ccccc1`: the IC50 stood at 8.51 µM with A549 [2] and 22.8 µM with PC-3. In addition, affinity in experiment [3] was put at a Ki of 1.14 µM.
With `COC(=O)c1c(N)sc(-c2ccc(Cl)cc2)c1-c1ccc(Cl)cc1`, the IC50 in the experiment on A549 [2] turned out to be 5.04 µM; in the experiment with PC-3, 2.78 µM.
Regarding `Nc1sc(-c2ccc(Br)cc2)c(-c2ccc(Cl)cc2)c1C(=O)NCc1ccccc1`, the results for the IC50 in the experiment on A549 [2] and in the experiment with PC-3 were 18.7 µM and greater than 50 µM, respectively. The Ki in experiment [3] amounted to 0.76 µM.
As to `Clc1ccc(-c2sc3ncnc(N4CCCCC4)c3c2-c2ccc(Cl)cc2)cc1`, the IC50 in the experiment with A549 [2] and with PC-3 was greater than 50 µM throughout.
In the case of `Nc1sc(-c2ccc(Cl)cc2)c(-c2ccc(Cl)cc2)c1C(=S)NC1CCCC1`, the IC50 in the experiment on A549 [2] was 22.1 µM; in the experiment on PC-3, 29 µM. Further, the Ki in experiment [3] worked out at 0.17 µM.
The corresponding values for `Nc1sc(-c2ccccc2)c(-c2ccc(Cl)cc2)c1C(=O)N1CCCC1` are 5.8 µM, 22.2 µM and 1.96 µM.
The corresponding values for `Nc1sc(-c2ccc(F)cc2)c(-c2ccc(Cl)cc2)c1C(=O)NCc1ccccc1` are 9.95 µM, 25.8 µM and 0.6 µM.
On to `Nc1sc(-c2ccc(F)cc2)c(-c2ccc(Cl)cc2)c1C(=O)N1CCCC1`, for which the figures for the IC50 with A549 [2] and with PC-3 were 18.8 µM and 20.4 µM, respectively. The same compound returned an inhibition constant Ki in experiment [3] of 1.22 µM.
With `Nc1sc(-c2ccc(Cl)cc2)c(-c2ccc(Cl)cc2)c1C(=O)N1CCCC1`, the IC50 with A549 [2] turned out to be 0.89 µM; with PC-3 it was 6.22 µM.
`CC(C)(C)NC(=S)c1c(N)sc(-c2ccc(Cl)cc2)c1-c1ccc(Cl)cc1`: the IC50 in the experiment on A549 [2] is greater than 50 µM; with PC-3, 34 µM. Moreover, the inhibitory constant (Ki) in experiment [3] turned out to be 0.58 µM.
Turning to `Clc1ccc(-c2sc3ncnc(N4CCOCC4)c3c2-c2ccc(Cl)cc2)cc1`, the IC50 in the experiment with A549 [2] and in the experiment on PC-3 was greater than 50 µM throughout.
In the case of `Nc1sc(-c2ccc(Br)cc2)c(-c2ccc(Cl)cc2)c1C(=O)NC1CCCCC1`, the IC50 in the experiment with A549 [2] turned out to be 9.59 µM; in the experiment on PC-3 it was 28.4 µM. For the same compound, in experiment [3], the Ki worked out at 1.06 µM.
Turning to `Nc1sc(-c2ccc([N+](=O)[O-])cc2)c(-c2ccc(Cl)cc2)c1C(=O)N1CCOCC1`, the values for the IC50 with A549 [2] and with PC-3 were 16.7 µM and greater than 50 µM, respectively. Moreover, the Ki result in experiment [4] is listed as “Not Active”.
Consider `O=C1CC(c2ccccc2)c2c(sc(-c3ccc(Cl)cc3)c2-c2ccc(Cl)cc2)N1` (stereo unspecified), for which the IC50 in the experiment with A549 [2] was 17.2 µM; in the experiment on PC-3, greater than 50 µM.
With `Nc1[nH]c(-c2ccc(Cl)cc2)c(-c2ccc(Cl)cc2)c1C(=O)NC1CC1`, the IC50 in the experiment on A549 [2] was determined as 4.62 µM; in the experiment on PC-3, 19.3 µM. Moreover, affinity in experiment [3] was put at a Ki of 0.53 µM.
Regarding `O=C1CC(c2ccco2)c2c(sc(-c3ccc(Cl)cc3)c2-c2ccc(Cl)cc2)N1` (stereo unspecified), the values for the IC50 in the experiment with A549 [2] and in the experiment with PC-3 were 25.4 µM and greater than 50 µM, respectively.
For `Nc1sc(-c2ccc(Cl)cc2)c(-c2ccc(Cl)cc2)c1C(=S)NC1CCCCC1`, the figures for the IC50 in the experiment on A549 [2] and with PC-3 were 7.41 µM and 27.7 µM, respectively. The compound further yielded a Ki in experiment [3] of 0.32 µM.
For the compound `Nc1sc(-c2ccc([N+](=O)[O-])cc2)c(-c2ccc(Cl)cc2)c1C(=O)NC1CCCCC1`, the 50% inhibitory concentration (IC50) is 15 µM in the experiment on A549 [2] and 25.9 µM in the experiment with PC-3. Further, the Ki entry in experiment [4] was “Not Active”.
Regarding `Nc1sc(-c2ccc(F)cc2)c(-c2ccc(Cl)cc2)c1C(=O)N1CCOCC1`, the IC50 in the experiment with A549 [2] is 12.7 µM; in the experiment on PC-3 it was 25.1 µM. This compound also returned a Ki in experiment [3] of 0.22 µM.
For `Nc1sc(-c2ccc(Br)cc2)c(-c2ccc(Cl)cc2)c1C(=O)N1CCCC1`, in the experiment with A549 [1], the “Ratio IC50” value is on record as greater than 5. Moreover, the IC50 came out at 7.46 µM in the experiment on A549 [2] and 37.5 µM in the experiment with PC-3. In experiment [3], this compound showed a Ki of 0.75 µM.
With `Nc1sc(-c2ccc(Cl)cc2)c(-c2ccc(Cl)cc2)c1C(=S)NC1CC1`, the IC50 in the experiment on A549 [2] was determined as 8.28 µM; with PC-3, 22.1 µM. In experiment [3], this compound registered a Ki of 0.086 µM.
For the compound `Nc1sc(-c2ccc(Cl)cc2)c(-c2ccc(Cl)cc2)c1C(=O)NC1CC1`, the values for the IC50 with A549 [2] and in the experiment on PC-3 were 1.95 µM and 3.68 µM, respectively.
Consider `Clc1ccc(-c2sc3ncnc(NC4CC4)c3c2-c2ccc(Cl)cc2)cc1`, for which the results for the IC50 with A549 [2] and with PC-3 were 42.8 µM and greater than 50 µM, respectively.
Take `Nc1sc(-c2ccc(Br)cc2)c(-c2ccc(Cl)cc2)c1C(=O)NC1CC1`: the IC50 in the experiment on A549 [2] is greater than 50 µM; in the experiment with PC-3 it was 37.3 µM. The same compound gave a Ki in experiment [3] of 2.18 µM.
On to `Nc1sc(-c2ccc([N+](=O)[O-])cc2)c(-c2ccc(Cl)cc2)c1C(=O)N1CCCCC1`, for which the Ki result in experiment [4] was “Not Active”.
Same read-out and setting: to `Nc1sc(-c2ccc([N+](=O)[O-])cc2)c(-c2ccc(Cl)cc2)c1C(=O)NC1CC1` belongs “Not Active”.
On to `Clc1ccc(-c2sc3ncnc(NC4CCCCC4)c3c2-c2ccc(Cl)cc2)cc1`, for which the IC50 in the experiment with A549 [2] and in the experiment with PC-3 was greater than 50 µM throughout.
On to `Nc1sc(-c2ccc(Cl)cc2)c(-c2ccc(Cl)cc2)c1C(=O)NC1CCCCC1`, for which the IC50 was 2.41 µM in the experiment with A549 [2] and 7.3 µM in the experiment with PC-3.
As for `Nc1sc(-c2ccccc2)c(-c2ccc(Cl)cc2)c1C(=O)NC1CC1`, the results for the IC50 with A549 [2] and in the experiment with PC-3 were 4.3 µM and 17.1 µM, respectively. The Ki in experiment [3] amounted to 0.63 µM.
